From ChEMBL document CHEMBL1138199, “Identification of compounds with anti-West Nile Virus activity” (J Med Chem, 2006)
pEC50: −log10 of the molar value.

Key:
BHK-21 [1] = assay: Cytotoxicity against BHK21 cell line by MTT assay; format: functional; settings: Mesocricetus auratus
In short: (§1)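 MTT cytotoxicity assay run in BHK-21 and Vero cells on compounds giving >50% Rluc inhibition in the primary screens; CC50 reported in µM.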

[2] = Therapeutic index (CC50/EC50) in BHK21 cells; format: cell-based, BHK-21; settings: hamster, read-out: Ratio CC50/EC50
In short: (§2)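 TI computed as CC50/EC50, using MTT CC50 and replicon EC50 in BHK-21 cells, or MTT CC50 and Rluc-FL-WNV EC50 in Vero cells.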

West Nile virus [3] = assay: Inhibition of West Nile viral Rluc-Neo-Rep in BHK21 cell line; format: functional, organism-based; settings: BHK-21
In short: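 BHK-21 cell line stably carrying Rluc-Neo-Rep replicon; inhibition read as suppression of Renilla luciferase signal. Initial screen at 30 µM, 1% DMSO final; EC50 (µM) then determined.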

BHK-21 [4] = assay: Inhibition of West Nile virus VLP replicon in BHK21 cell line; format: functional, cell-based; settings: Mesocricetus auratus
In short: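 Naive BHK-21 cells infected with virus-like particles, made by expressing WNV structural proteins in cells carrying the Rluc-Neo-Rep replicon, which package replicon RNA. This captures entry and replication but not assembly. Inhibition is read as suppression of Renilla luciferase signal. Compounds were given in 1% DMSO final, and EC50 is in µM.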

[5] = Therapeutic index (CC50/EC50) in Vero cells; format: cell-based; settings: monkey, read-out: Ratio CC50/EC50; in short: as §2
Vero = assay: Cytotoxicity against Vero cells by MTT assay; format: functional; settings: Chlorocebus sabaeus; in short: as §1
West Nile virus [6] = assay: Inhibition of Rluc-FL-WNV replicon in Vero cells; format: functional, organism-based
In short: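 Vero cells infected with full-length WNV carrying Renilla luciferase reporter (Rluc-FL-WNV), covering entry, replication and assembly; inhibition read as suppression of luciferase signal. Compounds first screened at 30 µM in 1% DMSO final, then EC50 (µM) determined.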

CC(C)(C)C(=O)N1N=C(C(C)(C)C)CC1c1ccc(Cl)cc1 (stereo unspecified)
CC50 (BHK-21 [1]): 60 µM | selectivity ratio [2]: 2.2 | pEC50 (West Nile virus [3]): 4.57

O=C(Cc1ccc(Cl)cc1)N1N=C(c2ccco2)CC1c1ccc(Br)cc1 (stereo unspecified)
CC50 (BHK-21 [1]): > 300 µM | selectivity ratio [2]: > 15 | pEC50 (West Nile virus [3]): 4.70

CC(C)(C)C1=NN(C(=O)c2ccccc2)C(c2ccc(Cl)cc2)C1 (stereo unspecified)
CC50 (BHK-21 [1]): 65 µM | selectivity ratio [2]: 1.1 | pEC50 (West Nile virus [3]): 4.24

CN1CCN(C(=O)c2ccc3nc4ccccc4c(NC4CCN(Cc5ccccc5)CC4)c3c2)CC1
pEC50 (BHK-21 [4]): 4.60 | selectivity ratio [5]: 3.2 | CC50 (Vero): 80 µM | CC50 (BHK-21 [1]): 100 µM | selectivity ratio [2]: 3.6 | pEC50 (West Nile virus [3]): 4.55 | pEC50 (West Nile virus [6]): 4.60

CN1CCN(C(=O)c2ccc3c(NCCc4c[nH]c5ccccc45)c4ccccc4nc3c2)CC1
pEC50 (BHK-21 [4]): 5.00 | selectivity ratio [5]: < 1.5 | CC50 (Vero): 45 µM | CC50 (BHK-21 [1]): 150 µM | selectivity ratio [2]: 11 | pEC50 (West Nile virus [3]): 4.86 | pEC50 (West Nile virus [6]): < 4.52

CCN(CC)C(=O)c1ccc2c(NCCc3c[nH]c4ccccc34)c3ccccc3nc2c1
pEC50 (BHK-21 [4]): 5.15 | selectivity ratio [5]: 1.8 | CC50 (Vero): 45 µM | CC50 (BHK-21 [1]): 125 µM | selectivity ratio [2]: 18 | pEC50 (West Nile virus [3]): 5.15 | pEC50 (West Nile virus [6]): 4.60

O=C(c1ccccc1)N1N=C(c2ccccc2)CC1c1ccc(Cl)cc1 (stereo unspecified)
CC50 (BHK-21 [1]): 250 µM | selectivity ratio [2]: 12.5 | pEC50 (West Nile virus [3]): 4.70

O=C(Cc1ccc(Cl)cc1)N1N=C(c2cccs2)CC1c1ccc(Cl)cc1 (stereo unspecified)
CC50 (BHK-21 [1]): > 300 µM | selectivity ratio [2]: > 16 | pEC50 (West Nile virus [3]): 4.72

CCN(CC)C(=O)c1ccc2nc3ccccc3c(NC3CCN(Cc4ccccc4)CC3)c2c1
pEC50 (BHK-21 [4]): 4.66 | selectivity ratio [5]: 2.5 | CC50 (Vero): 50 µM | CC50 (BHK-21 [1]): 120 µM | selectivity ratio [2]: 5.4 | pEC50 (West Nile virus [3]): 4.66 | pEC50 (West Nile virus [6]): 4.70

CCN(CC)C(=O)c1ccc2nc3ccccc3c(NCCc3c[nH]c4ccccc34)c2c1
pEC50 (BHK-21 [4]): 4.70 | selectivity ratio [5]: 5 | CC50 (Vero): 75 µM | CC50 (BHK-21 [1]): 110 µM | selectivity ratio [2]: 4.4 | pEC50 (West Nile virus [3]): 4.60 | pEC50 (West Nile virus [6]): 4.82

O=C(c1ccccc1)N1N=C(c2cccs2)CC1c1ccc([N+](=O)[O-])cc1 (stereo unspecified)
CC50 (BHK-21 [1]): > 300 µM | selectivity ratio [2]: > 1.5 | pEC50 (West Nile virus [3]): 3.70

CC(C)(C)C(=O)N1N=C(c2cccs2)CC1c1ccc(Cl)cc1 (stereo unspecified)
CC50 (BHK-21 [1]): 90 µM | selectivity ratio [2]: 1.5 | pEC50 (West Nile virus [3]): 4.22

O=C(c1ccccc1)N1N=C(c2cccs2)CC1c1ccc(F)cc1 (stereo unspecified)
CC50 (BHK-21 [1]): 100 µM | selectivity ratio [2]: 1.7 | pEC50 (West Nile virus [3]): 4.23

COc1ccc(C2CC(c3cccs3)=NN2C(=O)Cc2ccc(Cl)cc2)cc1 (stereo unspecified)
CC50 (BHK-21 [1]): > 300 µM | selectivity ratio [2]: > 10 | pEC50 (West Nile virus [3]): 4.52

CN1CCN(C(=O)c2ccc3nc4ccccc4c(NCCc4c[nH]c5ccccc45)c3c2)CC1
pEC50 (BHK-21 [4]): 4.57 | selectivity ratio [5]: 2.6 | CC50 (Vero): 65 µM | CC50 (BHK-21 [1]): 170 µM | selectivity ratio [2]: 6.1 | pEC50 (West Nile virus [3]): 4.55 | pEC50 (West Nile virus [6]): 4.60

CN1CCN(C(=O)c2ccc3nc4ccccc4c(Oc4ccccc4)c3c2)CC1
pEC50 (BHK-21 [4]): 4.70 | selectivity ratio [5]: 4 | CC50 (Vero): 80 µM | CC50 (BHK-21 [1]): 100 µM | selectivity ratio [2]: 4.7 | pEC50 (West Nile virus [3]): 4.68 | pEC50 (West Nile virus [6]): 4.70

O=C(c1ccc([N+](=O)[O-])cc1)N1N=C(c2cccs2)CC1c1ccc(Cl)cc1 (stereo unspecified)
CC50 (BHK-21 [1]): > 300 µM | selectivity ratio [2]: > 1.3 | pEC50 (West Nile virus [3]): 3.65

O=C(Cc1ccccc1)N1N=C(c2cccs2)CC1c1ccc(Cl)cc1 (stereo unspecified)
CC50 (BHK-21 [1]): 65 µM | selectivity ratio [2]: 3.3 | pEC50 (West Nile virus [3]): 4.70

O=C(c1ccccc1)N1N=C(c2cccs2)CC1c1ccc(Br)cc1 (stereo unspecified)
CC50 (BHK-21 [1]): > 300 µM | selectivity ratio [2]: > 12 | pEC50 (West Nile virus [3]): 4.60 | pEC50 (West Nile virus [6]): < 4.52

COc1ccc(C2CC(c3cccs3)=NN2C(=O)c2ccccc2)cc1 (stereo unspecified)
CC50 (BHK-21 [1]): > 300 µM | selectivity ratio [2]: > 4.8 | pEC50 (West Nile virus [3]): 4.20 | pEC50 (West Nile virus [6]): < 4.52

O=C(Cc1ccc(Cl)cc1)N1N=C(c2cccs2)CC1c1ccc(Br)cc1 (stereo unspecified)
CC50 (BHK-21 [1]): > 300 µM | selectivity ratio [2]: > 16 | pEC50 (West Nile virus [3]): 4.72

O=C(c1ccccc1)N1N=C(c2ccc(Br)s2)CC1c1ccc(Cl)cc1 (stereo unspecified)
CC50 (BHK-21 [1]): > 300 µM | selectivity ratio [2]: > 18 | pEC50 (West Nile virus [3]): 4.77
